ChEMBL document CHEMBL1275351, “Novel spirotetracyclic zwitterionic dual H(1)/5-HT(2A) receptor antagonists for the treatment of sleep disorders” (J Med Chem, 2010)

Key:
[1] = molecular target: 5-hydroxytryptamine receptor 2A (Homo sapiens, UniProt P28223); experiment: Antagonist activity at human 5HT2A receptor expressed in HEK cells assessed as inhibition of intracellular calcium accumulation by aequorin assay; assay type: functional, cell-based, HEK293
[2] = molecular target: T1, 5-hydroxytryptamine receptor 2C (Homo sapiens, UniProt P28335); experiment: Antagonist activity at human 5HT2C receptor expressed in human SH-SY5Y cells by FLIPR assay; assay type: functional, cell-based
T1 sequence (P28335 whole entry): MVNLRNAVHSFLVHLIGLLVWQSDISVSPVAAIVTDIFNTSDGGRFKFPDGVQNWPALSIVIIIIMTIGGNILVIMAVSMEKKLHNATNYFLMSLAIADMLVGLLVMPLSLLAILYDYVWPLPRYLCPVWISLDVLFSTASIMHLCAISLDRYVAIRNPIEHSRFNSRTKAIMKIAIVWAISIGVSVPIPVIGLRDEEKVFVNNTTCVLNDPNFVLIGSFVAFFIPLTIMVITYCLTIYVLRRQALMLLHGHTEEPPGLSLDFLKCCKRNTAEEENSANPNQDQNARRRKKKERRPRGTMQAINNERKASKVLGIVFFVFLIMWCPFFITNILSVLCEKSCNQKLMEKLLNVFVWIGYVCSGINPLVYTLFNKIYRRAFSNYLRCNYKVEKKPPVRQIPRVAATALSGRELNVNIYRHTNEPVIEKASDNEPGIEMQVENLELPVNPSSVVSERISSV

[3] = Half life in Sprague-Dawley rat at 0.5 mg/kg, iv and 1 mg/kg, po; assay type: ADME, organism-based; settings: in vivo
Method in brief: (§1)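 Male Sprague-Dawley rats, cassette dosing. Compounds were given as an iv bolus and as an oral suspension. Blood samples were taken at intervals up to 24 h, processed by protein precipitation and analysed by HPLC-MS/MS.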

[4] = Fraction unbound in rat brain; assay type: ADME, tissue-based
Cytochrome P450 2D6 = Cytochrome P450 2D6 (Homo sapiens, UniProt P10635); experiment: Inhibition of human CYP2D6 transfected in bactosome expression system by spectrofluorimetry; assay type: ADME
Method in brief: (§2)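 Recombinant human CYP Bactosomes (0.1 mg/mL) in 50 mM phosphate buffer, pH 7.4. Compound at 0.1-10 μM was preincubated with fluorogenic substrate for 10 min at 37 °C, and the reaction was started with an NADPH regenerating system. Metabolite fluorescence was followed for 10 min. Substrates: 1A2 ethoxyresorufin 0.5 μM; 2C9 FCA 50 μM; 2C19 BMC 10 μM; 2D6 MMC 10 μM; 3A4 DEF 1 μM or 7-BQ 25 μM. Run in triplicate.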

Cytochrome P450 3A4 = Cytochrome P450 3A4 (Homo sapiens, UniProt P08684); experiment: Inhibition of human CYP3A4 transfected in bactosome expression system by spectrofluorimetry; assay type: ADME; method in brief: as §2
[5] = Blood clearance in Sprague-Dawley rat at 0.5 mg/kg, iv and 1 mg/kg, po; assay type: ADME, organism-based; settings: whole blood; method in brief: as §1
[6] = molecular target: 5-hydroxytryptamine receptor 2B (Homo sapiens, UniProt P41595); experiment: Antagonist activity at human 5HT2B receptor expressed in human SH-SY5Y cells by FLIPR assay
Cytochrome P450 1A2 = molecular target: T2, Cytochrome P450 1A2 (Homo sapiens, UniProt P05177); experiment: Inhibition of human CYP1A2 transfected in bactosome expression system by spectrofluorimetry; assay type: ADME; method in brief: as §2
T2 sequence (P05177 whole entry): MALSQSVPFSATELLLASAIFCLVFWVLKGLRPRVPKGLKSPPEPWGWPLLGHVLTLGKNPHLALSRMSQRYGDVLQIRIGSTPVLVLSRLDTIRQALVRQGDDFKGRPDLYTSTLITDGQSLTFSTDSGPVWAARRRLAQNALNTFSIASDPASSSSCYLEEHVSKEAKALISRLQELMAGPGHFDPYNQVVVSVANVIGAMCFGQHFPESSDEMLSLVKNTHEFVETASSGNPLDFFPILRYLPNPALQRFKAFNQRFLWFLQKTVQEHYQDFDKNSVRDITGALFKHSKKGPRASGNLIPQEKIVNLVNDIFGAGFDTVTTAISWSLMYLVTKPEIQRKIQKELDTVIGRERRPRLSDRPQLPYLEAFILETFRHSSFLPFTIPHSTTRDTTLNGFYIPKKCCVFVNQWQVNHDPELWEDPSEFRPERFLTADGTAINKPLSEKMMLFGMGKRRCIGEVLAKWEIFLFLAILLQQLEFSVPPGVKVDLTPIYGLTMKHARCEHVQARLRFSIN

[7] = Oral bioavailability in Sprague-Dawley rat at 1 mg/kg; assay type: ADME, organism-based; settings: in vivo; method in brief: as §1
Histamine H1 receptor [8] = molecular target: Histamine H1 receptor (Rattus norvegicus, UniProt P31390); experiment: Displacement of [3H]pyrilamine from histamine H1 receptor in Sprague-Dawley rat cortical membrane by liquid scintillation counting
Method in brief: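 Cerebral cortex membranes from male Sprague-Dawley rats (200-250 g), 150 μg/well. Incubated with 0.6 nM [3H]pyrilamine in 50 mM HEPES, pH 7.4, for 2 h at room temperature. Filtered on PEI-soaked GF/B and counted by scintillation. Nonspecific binding with 10 μM cetirizine. Ki by Cheng-Prusoff; mean of two experiments in duplicate.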

Histamine H1 receptor [9] = molecular target: Histamine H1 receptor (Homo sapiens, UniProt P35367); experiment: Antagonist activity against human histamine H1 receptor expressed in CHO cells by FLIPR assay; assay type: functional, cell-based
[10] = Volume of distribution at steady state in Sprague-Dawley rat at 0.5 mg/kg, iv and 1 mg/kg, po; assay type: ADME, organism-based; settings: in vivo, read-out: Vdss; method in brief: as §1
[11] = molecular target: 5-hydroxytryptamine receptor 2A (Rattus norvegicus, UniProt P14842); experiment: Displacement of [3H]ketanserin from 5HT2A receptor in Sprague-Dawley rat cortical membrane by liquid scintillation counting
Method in brief: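 Cerebral cortex membranes from male Sprague-Dawley rats (200-250 g), 50 μg/well. Incubated with 1 nM [3H]ketanserin in 50 mM Tris-HCl, 10 mM MgCl2, pH 7.4, for 1 h at 37 °C with shaking. Filtered on PEI-soaked GF/B and counted by scintillation. Nonspecific binding with 10 μM mianserin. Ki by Cheng-Prusoff; mean of two experiments in duplicate.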

[12] = molecular target: Voltage-gated inwardly rectifying potassium channel KCNH2 (Homo sapiens, UniProt Q12809); experiment: Displacement of [3H]dofetilide from human ERG by scintillation proximity assay
Cytochrome P450 2C9 = Cytochrome P450 2C9 (Homo sapiens, UniProt P11712); experiment: Inhibition of human CYP2C9 transfected in bactosome expression system by spectrofluorimetry; assay type: ADME; method in brief: as §2
[13] = Fraction unbound in rat blood; assay type: ADME, tissue-based
Cytochrome P450 2C19 = Cytochrome P450 2C19 (Homo sapiens, UniProt P33261); experiment: Inhibition of human CYP2C19 transfected in bactosome expression system by spectrofluorimetry; assay type: ADME; method in brief: as §2
[14] = Ratio of drug level in brain to blood in Sprague-Dawley rat at 0.5 mg/kg, iv and 1 mg/kg, po; assay type: ADME, organism-based; settings: read-out: BBR
Method in brief: (§3)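 Male Sprague-Dawley rats, cassette dosing, iv bolus or oral suspension. Blood and brain levels were measured by protein precipitation and HPLC-MS/MS. Brain:blood ratio was taken from AUC0-8h after oral dosing, or at 1 h after iv dosing for one compound.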

[15] = Volume of distribution at steady state in Sprague-Dawley rat at 1 mg/kg, iv and 3 mg/kg, po; assay type: ADME, organism-based; settings: in vivo, read-out: Vdss; method in brief: as §1
[16] = Ratio of drug level in brain to blood in Sprague-Dawley rat at 1 mg/kg, iv and 3 mg/kg, po; assay type: ADME, organism-based; settings: read-out: BBR; method in brief: as §3
[17] = Oral bioavailability in Sprague-Dawley rat at 3 mg/kg; assay type: ADME, organism-based; settings: in vivo; method in brief: as §1
[18] = Half life in Sprague-Dawley rat at 1 mg/kg, iv and 3 mg/kg, po; assay type: ADME, organism-based; settings: in vivo; method in brief: as §1
[19] = Blood clearance in Sprague-Dawley rat at 1 mg/kg, iv and 3 mg/kg, po; assay type: ADME, organism-based; settings: whole blood; method in brief: as §1
[20] = Selectivity ratio of pKi for human alpha1A adrenergic receptor to pKi for human Alpha-1B adrenergic receptor

Sequence of 5-hydroxytryptamine receptor 2B (P41595 whole entry): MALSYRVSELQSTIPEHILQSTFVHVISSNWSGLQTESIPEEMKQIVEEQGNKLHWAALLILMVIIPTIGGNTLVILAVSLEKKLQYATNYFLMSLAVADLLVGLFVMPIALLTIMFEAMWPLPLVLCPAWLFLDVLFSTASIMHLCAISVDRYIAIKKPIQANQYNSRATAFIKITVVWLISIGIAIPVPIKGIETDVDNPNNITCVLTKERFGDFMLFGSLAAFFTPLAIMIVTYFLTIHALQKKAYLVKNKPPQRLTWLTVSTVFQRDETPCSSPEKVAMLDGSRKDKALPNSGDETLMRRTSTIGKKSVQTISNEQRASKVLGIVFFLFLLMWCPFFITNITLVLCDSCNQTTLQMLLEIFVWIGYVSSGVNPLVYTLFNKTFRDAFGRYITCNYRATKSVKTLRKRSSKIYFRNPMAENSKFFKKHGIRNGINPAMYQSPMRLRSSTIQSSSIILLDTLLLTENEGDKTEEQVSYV
Sequence of 5-hydroxytryptamine receptor 2A (Homo sapiens, UniProt P28223) (P28223 whole entry): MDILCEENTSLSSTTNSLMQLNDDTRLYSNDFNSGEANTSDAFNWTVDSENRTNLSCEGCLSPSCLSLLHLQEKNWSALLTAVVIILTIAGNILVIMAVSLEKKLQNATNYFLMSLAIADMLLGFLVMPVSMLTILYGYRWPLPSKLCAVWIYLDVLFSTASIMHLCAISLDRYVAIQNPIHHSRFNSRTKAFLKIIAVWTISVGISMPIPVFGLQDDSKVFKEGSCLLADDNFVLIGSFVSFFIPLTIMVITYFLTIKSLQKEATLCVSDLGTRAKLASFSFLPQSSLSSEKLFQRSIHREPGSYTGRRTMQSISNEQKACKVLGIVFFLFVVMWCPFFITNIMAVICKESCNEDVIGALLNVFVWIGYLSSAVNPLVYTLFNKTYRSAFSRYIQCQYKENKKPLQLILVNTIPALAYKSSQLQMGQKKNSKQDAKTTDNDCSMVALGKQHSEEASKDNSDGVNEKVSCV
Sequence of Histamine H1 receptor (Homo sapiens, UniProt P35367) (P35367 whole entry): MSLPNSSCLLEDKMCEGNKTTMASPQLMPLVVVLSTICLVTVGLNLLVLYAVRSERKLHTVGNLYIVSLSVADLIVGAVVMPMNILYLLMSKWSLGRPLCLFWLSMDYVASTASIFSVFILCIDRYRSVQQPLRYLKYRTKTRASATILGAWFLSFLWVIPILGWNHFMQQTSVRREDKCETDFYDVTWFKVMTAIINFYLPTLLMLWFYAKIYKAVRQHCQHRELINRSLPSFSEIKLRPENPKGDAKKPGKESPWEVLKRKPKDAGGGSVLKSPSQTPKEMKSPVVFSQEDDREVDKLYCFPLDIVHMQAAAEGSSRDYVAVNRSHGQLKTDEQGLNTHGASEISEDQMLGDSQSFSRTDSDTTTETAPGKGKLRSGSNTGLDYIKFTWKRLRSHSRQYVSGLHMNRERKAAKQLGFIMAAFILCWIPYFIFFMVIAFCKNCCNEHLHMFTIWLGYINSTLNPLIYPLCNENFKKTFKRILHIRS
Sequence of Histamine H1 receptor (Rattus norvegicus, UniProt P31390) (P31390 whole entry): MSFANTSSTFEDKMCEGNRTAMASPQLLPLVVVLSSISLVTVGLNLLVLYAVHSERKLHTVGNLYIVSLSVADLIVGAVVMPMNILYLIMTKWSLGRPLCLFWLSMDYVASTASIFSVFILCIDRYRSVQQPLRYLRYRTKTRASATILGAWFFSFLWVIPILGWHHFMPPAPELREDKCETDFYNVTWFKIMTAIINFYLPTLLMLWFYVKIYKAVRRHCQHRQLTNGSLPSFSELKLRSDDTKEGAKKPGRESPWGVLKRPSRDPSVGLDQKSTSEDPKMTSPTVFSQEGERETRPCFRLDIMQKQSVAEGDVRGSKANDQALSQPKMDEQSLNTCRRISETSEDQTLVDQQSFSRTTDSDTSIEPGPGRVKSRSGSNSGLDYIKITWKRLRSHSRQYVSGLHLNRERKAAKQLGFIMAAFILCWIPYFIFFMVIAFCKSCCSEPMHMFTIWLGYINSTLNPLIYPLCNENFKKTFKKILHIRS
Sequence of Cytochrome P450 2D6 (P10635 whole entry): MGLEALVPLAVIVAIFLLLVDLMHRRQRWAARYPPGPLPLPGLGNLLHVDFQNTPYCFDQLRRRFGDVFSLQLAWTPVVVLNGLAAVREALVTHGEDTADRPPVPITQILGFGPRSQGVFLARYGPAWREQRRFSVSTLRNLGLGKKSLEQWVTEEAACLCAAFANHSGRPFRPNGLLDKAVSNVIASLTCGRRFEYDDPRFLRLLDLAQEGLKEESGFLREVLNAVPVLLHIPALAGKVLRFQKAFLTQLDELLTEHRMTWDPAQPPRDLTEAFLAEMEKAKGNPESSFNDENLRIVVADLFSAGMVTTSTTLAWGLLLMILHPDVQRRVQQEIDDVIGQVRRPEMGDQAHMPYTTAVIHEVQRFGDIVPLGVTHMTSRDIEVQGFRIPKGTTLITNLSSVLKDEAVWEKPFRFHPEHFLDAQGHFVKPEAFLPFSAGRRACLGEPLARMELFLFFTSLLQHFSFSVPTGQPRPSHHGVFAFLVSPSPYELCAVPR
Sequence of Voltage-gated inwardly rectifying potassium channel KCNH2 (Q12809 whole entry): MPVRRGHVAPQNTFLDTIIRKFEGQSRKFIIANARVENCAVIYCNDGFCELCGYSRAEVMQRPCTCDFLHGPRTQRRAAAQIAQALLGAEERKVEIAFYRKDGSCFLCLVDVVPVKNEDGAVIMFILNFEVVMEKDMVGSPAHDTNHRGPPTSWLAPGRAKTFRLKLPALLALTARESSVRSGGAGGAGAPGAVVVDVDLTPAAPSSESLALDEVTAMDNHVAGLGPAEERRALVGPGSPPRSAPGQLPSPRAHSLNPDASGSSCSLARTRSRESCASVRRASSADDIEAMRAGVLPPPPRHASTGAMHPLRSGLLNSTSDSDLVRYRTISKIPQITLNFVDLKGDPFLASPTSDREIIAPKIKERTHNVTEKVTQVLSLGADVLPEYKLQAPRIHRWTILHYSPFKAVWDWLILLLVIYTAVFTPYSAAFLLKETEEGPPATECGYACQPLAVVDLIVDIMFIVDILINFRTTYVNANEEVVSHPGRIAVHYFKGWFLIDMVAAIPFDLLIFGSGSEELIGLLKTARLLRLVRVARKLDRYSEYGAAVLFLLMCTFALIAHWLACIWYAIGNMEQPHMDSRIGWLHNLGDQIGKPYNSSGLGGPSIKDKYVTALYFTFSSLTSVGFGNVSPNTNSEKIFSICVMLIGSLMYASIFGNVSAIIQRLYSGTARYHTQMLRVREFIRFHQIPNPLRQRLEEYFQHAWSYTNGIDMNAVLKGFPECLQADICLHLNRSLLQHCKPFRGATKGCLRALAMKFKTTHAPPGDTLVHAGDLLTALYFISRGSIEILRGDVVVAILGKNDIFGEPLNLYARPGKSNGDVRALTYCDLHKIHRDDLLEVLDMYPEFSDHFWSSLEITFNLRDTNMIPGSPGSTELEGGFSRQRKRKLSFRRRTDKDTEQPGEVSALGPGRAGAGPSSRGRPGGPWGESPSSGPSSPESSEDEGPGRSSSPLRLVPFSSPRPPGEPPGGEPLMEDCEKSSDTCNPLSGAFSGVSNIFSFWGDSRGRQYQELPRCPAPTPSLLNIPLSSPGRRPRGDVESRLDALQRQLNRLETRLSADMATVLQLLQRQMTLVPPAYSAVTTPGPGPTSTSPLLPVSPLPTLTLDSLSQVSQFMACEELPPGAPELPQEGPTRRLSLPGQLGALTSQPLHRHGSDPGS
Sequence of Cytochrome P450 2C9 (P11712 whole entry): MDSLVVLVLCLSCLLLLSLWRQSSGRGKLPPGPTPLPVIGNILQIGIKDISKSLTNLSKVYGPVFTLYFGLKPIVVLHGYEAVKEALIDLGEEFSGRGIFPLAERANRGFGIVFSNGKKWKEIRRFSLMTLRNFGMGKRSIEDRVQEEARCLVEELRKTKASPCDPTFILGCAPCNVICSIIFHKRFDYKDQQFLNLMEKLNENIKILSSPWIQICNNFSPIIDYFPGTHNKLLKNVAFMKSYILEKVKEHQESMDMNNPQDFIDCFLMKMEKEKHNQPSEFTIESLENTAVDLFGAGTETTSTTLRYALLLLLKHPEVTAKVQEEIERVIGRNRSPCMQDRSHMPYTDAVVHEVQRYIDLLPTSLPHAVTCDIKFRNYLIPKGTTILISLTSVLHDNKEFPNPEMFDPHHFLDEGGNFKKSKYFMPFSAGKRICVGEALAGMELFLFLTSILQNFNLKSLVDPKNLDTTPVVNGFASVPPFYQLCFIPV
Sequence of 5-hydroxytryptamine receptor 2A (Rattus norvegicus, UniProt P14842) (P14842 whole entry): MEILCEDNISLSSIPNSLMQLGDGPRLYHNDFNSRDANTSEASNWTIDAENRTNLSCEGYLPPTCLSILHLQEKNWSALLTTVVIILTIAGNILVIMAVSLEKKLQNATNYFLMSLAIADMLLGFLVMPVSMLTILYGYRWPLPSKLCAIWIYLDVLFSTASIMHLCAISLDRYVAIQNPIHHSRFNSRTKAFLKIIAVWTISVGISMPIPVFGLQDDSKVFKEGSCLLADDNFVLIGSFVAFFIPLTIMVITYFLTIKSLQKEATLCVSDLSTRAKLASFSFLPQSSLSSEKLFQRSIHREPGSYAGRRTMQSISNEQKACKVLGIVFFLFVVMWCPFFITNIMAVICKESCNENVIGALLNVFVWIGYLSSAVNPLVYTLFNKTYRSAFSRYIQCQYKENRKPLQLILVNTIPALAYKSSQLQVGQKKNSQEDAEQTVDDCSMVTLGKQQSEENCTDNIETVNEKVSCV

Row | Ki [1] [nM] | Ki [2] [nM] | fraction unbound [4] | IC50 (Cytochrome P450 2D6) [nM] | IC50 (Cytochrome P450 3A4) [nM] | Ki [6] [nM] | IC50 (Cytochrome P450 1A2) [nM] | Ki (Histamine H1 receptor [8]) [nM] | Ki (Histamine H1 receptor [9]) [nM] | Ki [11] [nM] | IC50 (Cytochrome P450 2C9) [nM] | fraction unbound [13] | IC50 (Cytochrome P450 2C19) [nM] | Compound | IC50 [12] [nM] | other results
1 | 31.6 | 63.1 | 0.023 | > 10000 | > 10000 | 398 | > 10000 | 5.37 | 31.6 | 69.2 | > 10000 | 0.08 | > 10000 | O=C(O)[C@]12C[C@H]1CN(C1CC[C@]3(Cc4ccccc4Cc4ccccc43)C1)C2 (stereo partly drawn) | > 39800 | half-life [3]: 5.3 h; clearance [5]: 5 mL/min/kg; bioavailability [7]: 62%; Vd [10]: 2.4 L/kg; Kp [14]: 2.2
2 | 50.1 | 1000 | 0.02 | > 10000 | > 10000 | > 2000 | > 10000 | 12.3 | 39.8 | 355 | > 10000 | 0.084 | > 10000 | O=C(O)C1(F)CCN(C2CC[C@]3(Cc4ccccc4Cc4ccccc43)C2)CC1 (stereo partly drawn) | > 39800 | Vd [15]: 3.8 L/kg; Kp [16]: 0.1; bioavailability [17]: 22%; half-life [18]: 1.2 h; clearance [19]: 61 mL/min/kg
3 | 12.6 | 7.94 | – | – | – | 15.8 | – | – | 3.98 | – | – | – | – | CN(C)C1CC[C@]2(Cc3ccccc3Cc3ccccc32)C1 (stereo partly drawn) | – | pKi [20]: < 6
